Assay results: ChEMBL document CHEMBL2385051, “Facile synthesis of new imidazo[1,2-a]pyridines carrying 1,2,3-triazoles via click chemistry and their antiepileptic studies” (Bioorg Med Chem Lett, 2013)
The source made the active and inactive calls. The rule behind the calls is not given here.

Columns and labels:
Mus musculus [1] = test: Neurotoxicity in NMRI mouse assessed as minimal motor impairment at 20 to 100 mg/kg, ip after 4 hrs by rotarod test; format: toxicity, organism-based; design: dose 20-100 mg/kg, route intraperitoneal; conditions: in vivo
Method in brief: (§1)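 Rotarod motor-impairment test in mice given 20, 40 and 100 mg/kg doses, read 0.5 and 4 h after administration. The value recorded is the minimal dose producing toxicity in more than 50% of mice.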

Mus musculus [2] = test: Anticonvulsant activity in NMRI mouse assessed as protection against maximal electroshock-induced seizures at 20 to 100 mg/kg, ip after 4 hrs; format: functional, organism-based
Method in brief: (§2)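 Mice received 20, 40 and 100 mg/kg test doses. Seizures were induced by electrical shock (MES) or PTZ injection (scPTZ) at 0.5 and 4 h after dosing. The value recorded is the minimal dose protecting more than 50% of mice against seizure.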

Mus musculus [3] = test: Anticonvulsant activity in ip dosed NMRI mouse assessed as dose required to cause protection against subcutaneous pentylene tetrazole-induced seizure after 4 hrs; format: functional; conditions: read-out: MED; method in brief: as §2
Mus musculus [4] = test: Neurotoxicity in NMRI mouse assessed as minimal motor impairment at 20 to 100 mg/kg, ip after 0.5 hrs by rotarod test; format: toxicity, organism-based; design: dose 20-100 mg/kg, route intraperitoneal; conditions: in vivo; method in brief: as §1
Mus musculus [5] = test: Anticonvulsant activity in NMRI mouse assessed as protection against maximal electroshock-induced seizures at 20 to 100 mg/kg, ip after 0.5 hrs; format: functional, organism-based; method in brief: as §2
Mus musculus [6] = test: Anticonvulsant activity in NMRI mouse assessed as protection against subcutaneous pentylene tetrazole-induced seizure at 20 to 100 mg/kg, ip after 0.5 hrs; format: functional, organism-based; method in brief: as §2
Mus musculus [7] = test: Anticonvulsant activity in NMRI mouse assessed as protection against subcutaneous pentylene tetrazole-induced seizure at 20 to 100 mg/kg, ip after 4 hrs; format: functional, organism-based; method in brief: as §2
Mus musculus [8] = test: Anticonvulsant activity in ip dosed NMRI mouse assessed as dose required to cause protection against subcutaneous pentylene tetrazole-induced seizure after 0.5 hrs; format: functional; conditions: read-out: MED; method in brief: as §2
Mus musculus [9] = test: Anticonvulsant activity in ip dosed NMRI mouse assessed as dose required to cause protection against maximal electroshock-induced seizures after 4 hrs; format: functional; conditions: read-out: MED; method in brief: as §2
[10] = Neurotoxicity in ip dosed NMRI mouse assessed as dose required to cause minimal motor impairment after 4 hrs by rotarod test; format: toxicity, organism-based; conditions: in vivo, read-out: MTC50; method in brief: as §1

For `Cc1cccn2c(/C=N/OCc3cn(Cc4ccc(C#N)cc4)nn3)c(-c3ccccc3)nc12`, which Activity (Mus musculus [1]) is on record?
Its Activity is “Non-toxic”.

And the Activity (Mus musculus [2])?
The Activity was “inactive”.

What about the minimal effective dose (Mus musculus [3]) of the same compound?
The minimal effective dose was 40 mg/kg.

What about the Activity (Mus musculus [4]) of the same compound?
Its Activity is “Non-toxic”.

What about the Activity (Mus musculus [5]) of the same compound?
Its Activity is “inactive”.

What about the Activity (Mus musculus [6]) of the same compound?
Its Activity is “inactive”.

What does the source list for `Cc1ccc(Cn2cc(CO/N=C/c3c(-c4ccccc4)nc4c(C)cccn34)nn2)cc1`?
Activity (Mus musculus [1]): Non-toxic; Activity (Mus musculus [7]): inactive; Activity (Mus musculus [2]): inactive; Activity (Mus musculus [4]): Non-toxic; Activity (Mus musculus [5]): inactive; Activity (Mus musculus [6]): inactive

With `Cc1ccc(-c2nc3ccc(Br)cn3c2/C=N/OCc2cn(Cc3ccc(C#N)cc3)nn2)cc1` as the compound, how does the Activity (Mus musculus [1]) read?
Its Activity is “Non-toxic”.

What about the Activity (Mus musculus [2]) of the same compound?
Its Activity is “inactive”.

What about the minimal effective dose (Mus musculus [3]) of the same compound?
The minimal effective dose was 40 mg/kg.

What about the Activity (Mus musculus [4]) of the same compound?
Its Activity is “Non-toxic”.

What about the Activity (Mus musculus [5]) of the same compound?
The Activity was “inactive”.

And the minimal effective dose (Mus musculus [8])?
Its minimal effective dose is 40 mg/kg.

With `C#CCO/N=C/c1c(-c2ccc(C)cc2)nc2ccc(Br)cn12` as the compound, how does the Activity (Mus musculus [1]) read?
The Activity was “Non-toxic”.

What about the minimal effective dose (Mus musculus [9]) of the same compound?
The minimal effective dose was 20 mg/kg.

What about the minimal effective dose (Mus musculus [3]) of the same compound?
The minimal effective dose was 40 mg/kg.

And the Activity (Mus musculus [4])?
The Activity was “Non-toxic”.

And the Activity (Mus musculus [5])?
Its Activity is “inactive”.

And the minimal effective dose (Mus musculus [8])?
Its minimal effective dose is 20 mg/kg.

Which Activity (Mus musculus [1]) does the source give for `COc1ccc(Cn2cc(CO/N=C/c3c(-c4ccc(F)cc4)nc4c(C)cccn34)nn2)cc1` here?
Its Activity is “Non-toxic”.

What about the Activity (Mus musculus [2]) of the same compound?
The Activity was “inactive”.

What about the minimal effective dose (Mus musculus [3]) of the same compound?
The minimal effective dose was 40 mg/kg.

What about the Activity (Mus musculus [4]) of the same compound?
Its Activity is “Non-toxic”.

What about the Activity (Mus musculus [5]) of the same compound?
Its Activity is “inactive”.

What about the minimal effective dose (Mus musculus [8]) of the same compound?
The minimal effective dose was 40 mg/kg.

Which results are given for `Cc1cccn2c(/C=N/O)c(-c3ccccc3)nc12`?
Activity (Mus musculus [1]): Non-toxic; Activity (Mus musculus [7]): inactive; Activity (Mus musculus [2]): inactive; Activity (Mus musculus [4]): Non-toxic; Activity (Mus musculus [5]): inactive; Activity (Mus musculus [6]): inactive

Which Activity (Mus musculus [1]) does the source give for `COc1ccc(Cn2cc(CO/N=C/c3c(-c4ccccc4)nc4c(C)cccn34)nn2)cc1` here?
Its Activity is “Non-toxic”.

And the minimal effective dose (Mus musculus [9])?
The minimal effective dose was 40 mg/kg.

And the minimal effective dose (Mus musculus [3])?
Its minimal effective dose is 100 mg/kg.

And the Activity (Mus musculus [4])?
Its Activity is “Non-toxic”.

What about the Activity (Mus musculus [5]) of the same compound?
Its Activity is “inactive”.

What about the minimal effective dose (Mus musculus [8]) of the same compound?
Its minimal effective dose is 40 mg/kg.

Which Activity (Mus musculus [1]) does the source give for `C#CCO/N=C/c1c(-c2ccc(F)cc2)nc2ccc(Br)cn12` here?
Its Activity is “Non-toxic”.

And the Activity (Mus musculus [7])?
The Activity was “inactive”.

What about the Activity (Mus musculus [2]) of the same compound?
Its Activity is “inactive”.

What about the Activity (Mus musculus [4]) of the same compound?
The Activity was “Non-toxic”.

And the Activity (Mus musculus [5])?
Its Activity is “inactive”.

And the minimal effective dose (Mus musculus [8])?
The minimal effective dose was 40 mg/kg.

Which Activity (Mus musculus [1]) does the source give for `CN1C(=O)CN=C(c2ccccc2)c2cc(Cl)ccc21` [DIAZEPAM] here?
Its Activity is “Non-toxic”.

And the minimal effective dose (Mus musculus [3])?
Its minimal effective dose is 20 mg/kg.

And the Activity (Mus musculus [4])?
Its Activity is “Non-toxic”.

And the minimal effective dose (Mus musculus [8])?
Its minimal effective dose is 20 mg/kg.

What does the source list for `C#CCO/N=C/c1c(-c2ccccc2)nc2ccc(Br)cn12`?
Activity (Mus musculus [1]): Non-toxic; Activity (Mus musculus [7]): inactive; Activity (Mus musculus [2]): inactive; Activity (Mus musculus [4]): Non-toxic; Activity (Mus musculus [5]): inactive; Activity (Mus musculus [6]): inactive

For `C#CCO/N=C/c1c(-c2ccccc2)nc2c(C)cccn12`, which Activity (Mus musculus [1]) is on record?
Its Activity is “Non-toxic”.

And the Activity (Mus musculus [2])?
Its Activity is “inactive”.

And the minimal effective dose (Mus musculus [3])?
The minimal effective dose was 100 mg/kg.

What about the Activity (Mus musculus [4]) of the same compound?
Its Activity is “Non-toxic”.

And the Activity (Mus musculus [5])?
The Activity was “inactive”.

And the Activity (Mus musculus [6])?
The Activity was “inactive”.

Which minimal effective dose (Mus musculus [9]) does the source give for `O=[N+]([O-])c1ccc(Cn2cc(CO/N=C/c3c(-c4ccc(F)cc4)nc4ccc(Br)cn34)nn2)cc1` here?
The minimal effective dose was 100 mg/kg.

And the minimal effective dose (Mus musculus [3])?
Its minimal effective dose is 100 mg/kg.

And the Activity (Mus musculus [4])?
Its Activity is “Non-toxic”.

What about the Activity (Mus musculus [5]) of the same compound?
Its Activity is “inactive”.

And the TD50 at 4 h [10]?
The TD50 at 4 h was 100 mg/kg.

What about the minimal effective dose (Mus musculus [8]) of the same compound?
The minimal effective dose was 40 mg/kg.

For `COc1ccc(Cn2cc(CO/N=C/c3c(-c4ccccc4)nc4ccc(Br)cn34)nn2)cc1`, which Activity (Mus musculus [1]) is on record?
Its Activity is “Non-toxic”.

What about the Activity (Mus musculus [2]) of the same compound?
The Activity was “inactive”.

What about the minimal effective dose (Mus musculus [3]) of the same compound?
The minimal effective dose was 40 mg/kg.

And the Activity (Mus musculus [4])?
The Activity was “Non-toxic”.

What about the Activity (Mus musculus [5]) of the same compound?
The Activity was “inactive”.

What about the Activity (Mus musculus [6]) of the same compound?
The Activity was “inactive”.

With `Cc1cccn2c(/C=N/O)c(-c3ccc(F)cc3)nc12` as the compound, how does the Activity (Mus musculus [1]) read?
Its Activity is “Non-toxic”.

What about the Activity (Mus musculus [2]) of the same compound?
Its Activity is “inactive”.

And the minimal effective dose (Mus musculus [3])?
Its minimal effective dose is 40 mg/kg.

What about the Activity (Mus musculus [4]) of the same compound?
Its Activity is “Non-toxic”.

What about the Activity (Mus musculus [5]) of the same compound?
The Activity was “inactive”.

What about the Activity (Mus musculus [6]) of the same compound?
The Activity was “inactive”.

For `COc1ccc(Cn2cc(CO/N=C/c3c(-c4ccc(C)cc4)nc4c(C)cccn34)nn2)cc1`, which Activity (Mus musculus [1]) is on record?
Its Activity is “Non-toxic”.

And the minimal effective dose (Mus musculus [9])?
Its minimal effective dose is 100 mg/kg.

What about the minimal effective dose (Mus musculus [3]) of the same compound?
The minimal effective dose was 100 mg/kg.

What about the Activity (Mus musculus [4]) of the same compound?
Its Activity is “Non-toxic”.

What about the Activity (Mus musculus [5]) of the same compound?
The Activity was “inactive”.

What about the minimal effective dose (Mus musculus [8]) of the same compound?
Its minimal effective dose is 40 mg/kg.

With `COc1ccc(Cn2cc(CO/N=C/c3c(-c4ccc(C)cc4)nc4ccc(Br)cn34)nn2)cc1` as the compound, how does the Activity (Mus musculus [1]) read?
The Activity was “Non-toxic”.

And the Activity (Mus musculus [2])?
Its Activity is “inactive”.

And the minimal effective dose (Mus musculus [3])?
The minimal effective dose was 40 mg/kg.

And the Activity (Mus musculus [4])?
Its Activity is “Non-toxic”.

What about the Activity (Mus musculus [5]) of the same compound?
The Activity was “inactive”.

And the Activity (Mus musculus [6])?
The Activity was “inactive”.

What does the source list for `Cc1ccc(Cn2cc(CO/N=C/c3c(-c4ccc(C)cc4)nc4ccc(Br)cn34)nn2)cc1`?
Activity (Mus musculus [1]): Non-toxic; Activity (Mus musculus [2]): inactive; minimal effective dose (Mus musculus [3]): 100 mg/kg; Activity (Mus musculus [4]): Non-toxic; Activity (Mus musculus [5]): inactive; minimal effective dose (Mus musculus [8]): 40 mg/kg
